The subject of one data set is Hepatitis C virus. Briefly: Antiviral activity against HCV assessed as inhibition of viral replication by luciferase assay. It is filed as functional, organism-based, Hepacivirus hominis. In outline:
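Huh-5-2 replicon cells (5 × 10³/well) seeded in complete DMEM with G418, 24 h at 37 °C (5% CO2), then medium refreshed with G418 and compounds added from DMSO stock; 4 days at 37 °C; luciferase activity read by Steady-Glo. EC50 = concentration inhibiting HCV RNA replication by 50%, averaged from triplicate determinations; IFN-α as positive control.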

Data set [1] is described as follows: Cytotoxicity against human Huh5-2 cells after 3 days by WST-1 assay. It is filed as cell-based, Huh-5-2. In outline:
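Huh-5-2 cells seeded at 5 × 10³/well in complete DMEM with G418; serial compound dilutions in DMEM without G418 added 24 h later; cells proliferated 3 days at 37 °C; cell number by WST-1. CC50 = concentration reducing cell proliferation by 50%.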
On the technique in general: Formazan colour is commonly taken as a measure of viable cells.

A short description of data set [2]: Selectivity index, ratio of CC50 for human Huh5-2 cells to EC50 for HCV. Set-up: species or system Huh-5-2. An outline of the steps: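 Selectivity index computed as CC50 (Huh-5-2 proliferation, WST-1, 3 days) divided by EC50 (replicon luciferase, 4 days), both from the same Huh-5-2 cell line.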

Data on 22 molecules can be found in ChEMBL document CHEMBL1255535, “7-O-Arylmethylgalangin as a novel scaffold for anti-HCV agents” (Bioorg Med Chem Lett, 2010).

Where only a bound is given, the exact number is not on record here.

In the case of `COc1ccccc1COc1cc(O)c2c(=O)c(O)c(-c3ccccc3)oc2c1`, the EC50 (in general, the concentration that produces a half-maximal response) in the data set on Hepatitis C virus worked out at 53 µM. In addition, in data set [1], the CC50 (as a rule, the concentration at which the toxic effect on the cells reaches its halfway point) at 72 h is greater than 100 µM.

As to `O=c1c(O)c(-c2ccccc2)oc2cc(OCc3ccccc3Cl)cc(O)c12`, the EC50 in the data set with Hepatitis C virus is 30 µM. The 50% cytotoxic concentration (CC50) at 72 h in data set [1] is greater than 100 µM.

On to `O=c1c(O)c(-c2ccccc2)oc2cc(OCc3ccccc3Br)cc(O)c12`, for which, in the data set on Hepatitis C virus, the EC50 worked out at 10 µM. The molecule also returned a CC50 at 72 h in data set [1] greater than 100 µM.

Consider `N#Cc1ccccc1COc1cc(O)c2c(=O)c(O)c(-c3ccccc3)oc2c1`, for which, in the data set with Hepatitis C virus, the concentration giving a half-maximal response (EC50) was determined as 39 µM. The molecule also had a 50% cytotoxic concentration (CC50) at 72 h in data set [1] of 22 µM. Also, the “Selectivity Index” value in data set [2] stood at 0.6.

Consider `O=c1c(O)c(-c2ccccc2)oc2cc(OCc3ccccc3[N+](=O)[O-])cc(O)c12`, for which the half-maximal effective concentration (EC50) with Hepatitis C virus came to 25 µM. Moreover, the midpoint of cytotoxicity in data set [1], the CC50 at 72 h, lay at 32 µM. Moreover, in data set [2], the “Selectivity Index” value worked out at 1.3.

For the molecule `Cc1ccccc1COc1cc(O)c2c(=O)c(O)c(-c3ccccc3)oc2c1`, the EC50 in the data set on Hepatitis C virus amounted to 7 µM. Further, in data set [1], the 50% cytotoxic concentration (CC50) at 72 h worked out at 17 µM. Also, the “Selectivity Index” value in data set [2] is reported as 2.4.

For the molecule `O=c1c(O)c(-c2ccccc2)oc2cc(OCc3cccc(Cl)c3)cc(O)c12`, in the data set with Hepatitis C virus, the EC50 came out at 22 µM. In data set [1], this molecule had a half-maximal cytotoxic concentration (CC50) at 72 h greater than 100 µM.

For `O=c1c(O)c(-c2ccccc2)oc2cc(OCc3cccc(Br)c3)cc(O)c12`, in the data set with Hepatitis C virus, the concentration giving a half-maximal response (EC50) came to 37 µM. The same molecule had a CC50 at 72 h in data set [1] greater than 100 µM.

For `N#Cc1cccc(COc2cc(O)c3c(=O)c(O)c(-c4ccccc4)oc3c2)c1`, the EC50 in the data set with Hepatitis C virus amounted to 3 µM. In addition, the CC50 at 72 h in data set [1] stood at 72 µM. The “Selectivity Index” value in data set [2] was determined as 24.

Take `O=c1c(O)c(-c2ccccc2)oc2cc(OCc3cccc([N+](=O)[O-])c3)cc(O)c12`: in the data set on Hepatitis C virus, the EC50 worked out at 2 µM. The CC50 at 72 h in data set [1] was 76 µM. In data set [2], the “Selectivity Index” value is on record as 38.

As to `Cc1cccc(COc2cc(O)c3c(=O)c(O)c(-c4ccccc4)oc3c2)c1`, the 50% effective concentration (EC50) in the data set with Hepatitis C virus worked out at 27 µM. This molecule also showed a cytotoxic concentration (CC50) at 72 h in data set [1] of 35 µM. Moreover, the “Selectivity Index” value in data set [2] is 1.3.

With `COc1cccc(COc2cc(O)c3c(=O)c(O)c(-c4ccccc4)oc3c2)c1`, the EC50 in the data set on Hepatitis C virus is 15 µM. Moreover, the 50% cytotoxic concentration (CC50) at 72 h in data set [1] was greater than 100 µM.

`O=c1c(O)c(-c2ccccc2)oc2cc(OCc3ccc(Cl)cc3)cc(O)c12`: in the data set on Hepatitis C virus, the half-maximal effective concentration (EC50) was 8 µM. This molecule gave a CC50 at 72 h in data set [1] greater than 100 µM.

Consider `O=c1c(O)c(-c2ccccc2)oc2cc(OCc3ccc(Br)cc3)cc(O)c12`, for which the EC50 in the data set with Hepatitis C virus came to 6 µM. Moreover, in data set [1], the CC50 at 72 h is greater than 100 µM.

Take `N#Cc1ccc(COc2cc(O)c3c(=O)c(O)c(-c4ccccc4)oc3c2)cc1`: the EC50 in the data set with Hepatitis C virus came to 19 µM. In data set [1], this molecule showed a CC50 at 72 h of 94 µM. The “Selectivity Index” value in data set [2] is listed as 4.9.

Take `O=c1c(O)c(-c2ccccc2)oc2cc(OCc3ccc([N+](=O)[O-])cc3)cc(O)c12`: the EC50 with Hepatitis C virus came to 10 µM. The molecule also displayed a cytotoxic concentration (CC50) at 72 h in data set [1] of 93 µM. Besides, the “Selectivity Index” value in data set [2] is recorded as 9.3.

Regarding `Cc1ccc(COc2cc(O)c3c(=O)c(O)c(-c4ccccc4)oc3c2)cc1`, in the data set with Hepatitis C virus, the EC50 turned out to be 6 µM. The molecule further registered a CC50 at 72 h in data set [1] of 88 µM. In addition, the “Selectivity Index” value in data set [2] is reported as 14.7.

In the case of `COc1ccc(COc2cc(O)c3c(=O)c(O)c(-c4ccccc4)oc3c2)cc1`, in the data set with Hepatitis C virus, the EC50 turned out to be 38 µM. Also, in data set [1], the CC50 at 72 h is greater than 100 µM.

With `N#Cc1ccc(-c2oc3cc(OCc4ccc(Cl)cc4)cc(O)c3c(=O)c2O)cc1`, in the data set on Hepatitis C virus, the concentration for a half-maximal effect (EC50) is 0.9 µM. The molecule also yielded a cytotoxic concentration (CC50) at 72 h in data set [1] of 67 µM. Also, in data set [2], the “Selectivity Index” value was found to be 74.4.

For the molecule `O=c1c(O)c(-c2ccc(C(F)(F)F)cc2)oc2cc(OCc3ccc(Cl)cc3)cc(O)c12`, the concentration for a half-maximal effect (EC50) in the data set with Hepatitis C virus stood at 3 µM. For the same molecule, the CC50 at 72 h in data set [1] stood at 73 µM. Moreover, in data set [2], the “Selectivity Index” value came out at 24.3.

With `COc1ccc(-c2oc3cc(OCc4ccc(Cl)cc4)cc(O)c3c(=O)c2O)cc1`, the EC50 in the data set on Hepatitis C virus is 6 µM. In data set [1], this molecule returned a cytotoxic concentration (CC50) at 72 h of 64 µM. In addition, the “Selectivity Index” value in data set [2] amounted to 10.7.

With `O=C(O)/C(O)=C/C(=O)c1cccc(NCc2ccc(Cl)cc2)c1`, in the data set with Hepatitis C virus, the concentration giving a half-maximal response (EC50) is 0.82 µM.
